Published values collected from several papers.
Compare with care: the assays were run in different laboratories.
Target: Serine/threonine-protein kinase OSR1 (OXSR1, Homo sapiens, UniProt O95747)

C#Cc1cc(-c2cc(Nc3nc(N[C@@H](C)c4ccc(F)cn4)ncc3Cl)n[nH]2)ccc1C=O  inhibition (enzyme activity; inhibitor; 0.2 µM): 18.2%
Cc1cc(O)c(-c2ccc([C@@H](C)CN(C)C)cc2)c2c1[nH]c(=O)c1sccc12  inhibition (enzyme activity; inhibitor; 0.1 µM): 6.5%
CC(C)S(=O)(=O)c1ccc2nccc(Nc3ccc4sc(C5CCCC5)nc4c3)c2c1  activity vs control (enzyme activity; inhibitor; 1 µM): 108%
Cc1ccc(NC(=O)c2ccnc(C(F)(F)F)c2)cc1-c1cc(OCCO)nc(N2CCOCC2)c1  remaining binding (binding; 1 µM): 89%
CO[C@@H]1[C@H](N(C)C(=O)c2ccccc2)C[C@H]2O[C@]1(C)n1c3ccccc3c3c4c(c5c6ccccc6n2c5c31)C(=O)NC4  inhibition (enzyme activity; inhibitor; 1 µM): 24%
CCCCC(=O)Nc1ccc(-c2ccc3ncn(CCC)c(=O)c3c2)cn1  remaining binding (binding; competition with immobilised ligand; 0.5 µM): 100%
C=CC(=O)N1CCC([C@@H]2CCNc3c(C(N)=O)c(-c4ccc(Oc5ccccc5)cc4)nn32)CC1  inhibition (enzyme activity; inhibitor; 1 µM): 0%
C[C@H]1CC[C@H](n2c3cnccc3c3cnc(Nc4ccc5c(n4)CCN(C(=O)CO)C5)nc32)CC1  remaining signal (cell-free assay; 1 µM): 100%
